According to ChEMBL document CHEMBL1140934, “Structure-activity relationships of antitubercular nitroimidazoles. 2. Determinants of aerobic activity and quantitative structure-activity relationships” (2009):
≈ marks a conversion by molar mass, not a printed value.

Key:
[1] = test system: Mycobacterium tuberculosis; experiment: Ratio of Kcat/Km for Mycobacterium tuberculosis F420-dependent nitroreductase by Michaelis-Menten equation
Outline: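 Buffer was 200 mM Tris pH 8.0 with 0.01% Triton X-100 and 20 µM H2F420. H2F420 was made with recombinant Mtb FGD1, which was then heat-inactivated (65°C, 10 min) and removed by ultrafiltration. F420 came from M. smegmatis.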

[2] = test system: Mycobacterium tuberculosis; experiment: Antimycobacterial activity against wild type Mycobacterium tuberculosis H37Rv ATCC 27294 after 2 weeks; type: functional; settings: 336 h
Outline: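 M. tuberculosis H37Rv was grown in 7H9 with 0.05% Tween 80, 0.2% glycerol and ADC to OD650 0.2, then diluted 1:1000. It was added to 2-fold serial drug dilutions in the same medium (11 dilutions, 200 µM to 0.19 µM). Plates were incubated 2 weeks at 37°C and MIC99 read macroscopically. Three independent determinations.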

[3] = test system: Mycobacterium tuberculosis; experiment: Antimycobacterial activity against wild type Mycobacterium tuberculosis H37Rv NRP-2 stage after 3 weeks under anaerobic condition; type: functional; settings: 504 h
Outline: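 H37Rv was anaerobically adapted from OD650 0.005 in glycerol-free Dubos broth, in sealed stirred tubes (head-space ratio 0.5) for 3 weeks at 37°C. Cultures were dispensed in an anaerobic chamber onto drug (2% DMSO final) and held anaerobically 7 days at 37°C. Cells were washed, 2-fold diluted and spotted on 7H11 agar for 3 weeks. MAC: 90% reduction in visible growth. Isoniazid and metronidazole controls; CFU counts corroborated.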

SMILES | kcat/Km [1] | MIC [2] | MBC [3]
O=[N+]([O-])c1cn2c(n1)SC[C@@H](OCc1ccc(OC(F)(F)F)cc1)C2 | 0.146 µM⁻¹ min⁻¹ | 0.8 µM (≈ 0.3 µg/mL) | 25 µM (≈ 9.38 µg/mL)
O=[N+]([O-])c1cn2c(n1)OC[C@@H](NCCCCCc1ccc(OC(F)(F)F)cc1)C2 | 0.91 µM⁻¹ min⁻¹ | 0.078 µM (≈ 0.0323 µg/mL) | 6.25 µM (≈ 2.59 µg/mL)
O=[N+]([O-])c1cn2c(n1)[S+]([O-])C[C@@H](OCc1ccc(OC(F)(F)F)cc1)C2 (stereo partly drawn) |  | > 100 µM | 50 µM (≈ 19.6 µg/mL)
O=[N+]([O-])c1cn2c(n1)OC[C@@H](NCc1ccc(OCc3ccc(OC(F)(F)F)cc3)cc1)C2 | 0.074 µM⁻¹ min⁻¹ | 0.16 µM (≈ 0.0743 µg/mL) | 1.56 µM (≈ 0.724 µg/mL)
O=[N+]([O-])c1cn2c(n1)OC[C@@H](NCCc1ccc(OC(F)(F)F)cc1)C2 | 0.11 µM⁻¹ min⁻¹ | 0.16 µM (≈ 0.0596 µg/mL) | 6.25 µM (≈ 2.33 µg/mL)
O=[N+]([O-])c1cn2c(n1)OC[C@@H](NCc1ccc(OCc3ccc(F)cc3)cc1)C2 | 0.452 µM⁻¹ min⁻¹ | 0.2 µM (≈ 0.0797 µg/mL) | 2 µM (≈ 0.797 µg/mL)
O=CN1CC(OCc2ccc(OC(F)(F)F)cc2)Cn2cc([N+](=O)[O-])nc21 (single isomer, unassigned) | 0.065 µM⁻¹ min⁻¹ | 3.2 µM (≈ 1.24 µg/mL) | 25 µM (≈ 9.66 µg/mL)
O=[N+]([O-])c1cn2c(n1)NC[C@@H](OCc1ccc(OC(F)(F)F)cc1)C2 | 0.243 µM⁻¹ min⁻¹ | 0.8 µM (≈ 0.287 µg/mL) | 125 µM (≈ 44.8 µg/mL)
N[C@@H]1COc2nc([N+](=O)[O-])cn2C1 |  | > 100 µM | > 500 µM
O=[N+]([O-])c1cn2c(n1)OC[C@@H](NCCCCc1ccc(OC(F)(F)F)cc1)C2 | 0.514 µM⁻¹ min⁻¹ | 0.039 µM (≈ 0.0156 µg/mL) | 3.13 µM (≈ 1.25 µg/mL)
CC(=O)N1CC(OCc2ccc(OC(F)(F)F)cc2)Cn2cc([N+](=O)[O-])nc21 (single isomer, unassigned) |  | 6.25 µM (≈ 2.5 µg/mL) | 31.2 µM (≈ 12.5 µg/mL)
O=[N+]([O-])c1cn2c(n1)OC[C@@H](NCCCc1ccc(OC(F)(F)F)cc1)C2 | 0.307 µM⁻¹ min⁻¹ | 0.078 µM (≈ 0.0301 µg/mL) | 3.12 µM (≈ 1.21 µg/mL)
CCCCc1ccc(CN[C@@H]2COc3nc([N+](=O)[O-])cn3C2)cc1 | 0.054 µM⁻¹ min⁻¹ | 0.78 µM (≈ 0.258 µg/mL) | 50 µM (≈ 16.5 µg/mL)
O=[N+]([O-])c1cn2c(n1)SC[C@H](OCc1ccc(OC(F)(F)F)cc1)C2 |  | 50 µM (≈ 18.8 µg/mL) | 50 µM (≈ 18.8 µg/mL)
O=[N+]([O-])c1cn2c(n1)OC[C@@H](NCc1ccc(OC(F)(F)F)cc1)C2 | 0.172 µM⁻¹ min⁻¹ | 0.31 µM (≈ 0.111 µg/mL) | 12.5 µM (≈ 4.48 µg/mL)
O=[N+]([O-])c1cn2c(n1)OC[C@@H](OCc1ccc(OC(F)(F)F)cc1)C2 [PRETOMANID] | 0.155 µM⁻¹ min⁻¹ | 0.8 µM (≈ 0.287 µg/mL) | 6.25 µM (≈ 2.25 µg/mL)
O=C(COc1ccc(OC(F)(F)F)cc1)N[C@@H]1COc2nc([N+](=O)[O-])cn2C1 | 0.017 µM⁻¹ min⁻¹ | 0.05 µM (≈ 0.0201 µg/mL) | 62.5 µM (≈ 25.1 µg/mL)
CN1C[C@@H](OCc2ccc(OC(F)(F)F)cc2)Cn2cc([N+](=O)[O-])nc21 | 0.061 µM⁻¹ min⁻¹ | 6.25 µM (≈ 2.33 µg/mL) | ≥ 100 µM
O=[N+]([O-])c1cn2c(n1)CC[C@@H](OCc1ccc(OC(F)(F)F)cc1)C2 | 0.024 µM⁻¹ min⁻¹ | 25 µM (≈ 8.93 µg/mL) | 250 µM (≈ 89.3 µg/mL)
O=[N+]([O-])c1cn2c(n1)OC[C@@H](NCc1ccc(OCc3ccccc3)cc1)C2 | 0.207 µM⁻¹ min⁻¹ | 0.15 µM (≈ 0.0571 µg/mL) | 6.25 µM (≈ 2.38 µg/mL)
O=[N+]([O-])c1cn2c(n1)S(=O)(=O)C[C@@H](OCc1ccc(OC(F)(F)F)cc1)C2 |  | > 100 µM | 25 µM (≈ 10.2 µg/mL)
